Measured values from ChEMBL document CHEMBL3525897, “Metabolism and quantification of [(18)F]DPA-714, a new TSPO positron emission tomography radioligand” (Drug Metab Dispos, 2013).

Legend:
[1] = Retention time of the compound by LC-MS analysis; type: physicochemical
Outline: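 Separation of DPA-714 and its metabolites by LC-MS on reverse-phase Atlantis C18 column (2.1x150 mm) with electrospray ionization.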

Liver microsome [2] = assay: Drug level in Sprague-Dawley rat liver microsomes treated with DPA-714 after 15 to 60 mins by LC-MS/MS analysis
[3] = Retention time in baboon plasma treated with [18F]DPA-714 by radio-HPLC analysis; type: ADME, cell-free; settings: papio anubis
Outline: (§1)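 Isoflurane-anaesthetized baboons, 6 PET experiments. Arterial femoral plasma sampled 0-120 min and centrifuged at 4°C, then deproteinated with acetonitrile; pellet radioactivity counted and treated as metabolite. Supernatant run on radio-HPLC (C18 preparative, 0.1% TFA water/acetonitrile 20-80% over 10 min, 5 mL/min). Counts decay-corrected to injection. Parent fraction as % total; data fitted to two exponentials; mean ± sd.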

[4] = Drug metabolism in baboon urine assessed as compound remaining measured at 180 mins by radio-HPLC analysis; type: ADME, tissue-based; settings: papio anubis, read-out: Stability
Outline: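 Baboon urine collected by catheter at 180 min after injection. 1 mL injected directly onto the plasma radio-HPLC system (C18, 0.1% TFA water/acetonitrile gradient).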

[5] = Chemical stability of the compound in saline; type: physicochemical; settings: buffer
[6] = Metabolic stability of the compound in baboon plasma at 20 kBq/ml at 37 degC by radio-HPLC analysis; type: ADME, cell-free; settings: papio anubis
Outline: (§2)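 Plasma spiked with 20 kBq/mL [18F]DPA-714, triplicate. Extracted with acetonitrile at time zero, or after incubation at 37°C (190 min for baboon plasma). Parent peak area measured by radio-HPLC.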

Plasma = assay: Metabolic stability of the compound in Sprague-Dawley rat plasma at 20 kBq/ml at 37 degC by radio-HPLC analysis; type: ADME, cell-free; outline: as §2
Brain = assay: Metabolic stability of the compound in Sprague-Dawley rat brain homogenate at 37 kBq at 37 degC by radio-HPLC analysis; type: ADME, tissue-based
Outline: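 Rat brain sonicated in 0.1 M potassium phosphate, pH 7.4, at 4°C and spiked with 37 kBq [18F]DPA-714. Aliquots extracted with acetonitrile at time zero and after 180 min at 37°C. Analysed by radio-HPLC.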

[7] = Drug recovery in baboon by SPE method; type: ADME, organism-based; settings: papio anubis, in vivo; read-out: Drug recovery
Outline: (§3)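 Baboon arterial plasma, five samples per animal, n=3. 200 μL diluted to 400 μL with 4% HCl and loaded on HLB SPE cartridge. Washed with water, then 35/65 acetonitrile/water; parent eluted with acetonitrile. All fractions and cartridge counted. Parent given as % of eluted radioactivity or of initial sample. Compared with radio-HPLC; mono-exponential fit.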

[8] = Metabolic stability of the compound in baboon plasma assessed as compound remaining by SPE method; type: ADME, cell-free; settings: papio anubis; outline: as §3
[9] = Half life in baboon by SPE method; type: ADME, organism-based; settings: papio anubis, in vivo; outline: as §3
[10] = Half life in baboon by radio-HPLC analysis; type: ADME, organism-based; settings: papio anubis, in vivo; outline: as §1
[11] = Retention time in baboon plasma by radio-HPLC analysis; type: ADME, cell-free; settings: papio anubis; outline: as §1
[12] = Drug metabolism in baboon assessed as compound remaining measured at 30 mins by radio-HPLC analysis; type: ADME, organism-based; settings: papio anubis, in vivo; read-out: Stability; outline: as §1
[13] = Drug metabolism in baboon assessed as compound remaining measured at 120 mins by radio-HPLC analysis; type: ADME, organism-based; settings: papio anubis, in vivo; read-out: Stability; outline: as §1
[14] = Biodistribution in baboon lung at 276 +/- 60 MBq, iv up to 90 mins by PET analysis; type: ADME, organism-based; settings: papio anubis, in vivo, 1.5 h
Outline: (§4)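 Whole-body PET (HR+) in male Papio anubis baboons after i.v. 276 ± 60 MBq (4.8 ± 2.1 nmol) [18F]DPA-714. 2D transmission scans for attenuation correction. 3D emission scans of 1 to 4 min per bed step, acquired up to 90 min post-injection. Uptake reported as SUVmax.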

[15] = Biodistribution in baboon heart at 276 +/- 60 MBq, iv up to 90 mins by PET analysis; type: ADME, organism-based; settings: papio anubis, in vivo, 1.5 h; outline: as §4
[16] = Biodistribution in baboon liver at 276 +/- 60 MBq, iv up to 90 mins by PET analysis; type: ADME, organism-based; settings: papio anubis, in vivo, 1.5 h; outline: as §4
[17] = Biodistribution in baboon gallbladder at 276 +/- 60 MBq, iv measured at 42 mins by PET analysis; type: ADME, organism-based, Gall bladder; settings: papio anubis, in vivo, 0.7 h; outline: as §4
[18] = Biodistribution in baboon spleen at 276 +/- 60 MBq, iv up to 90 mins by PET analysis; type: ADME, organism-based; settings: papio anubis, in vivo, 1.5 h; outline: as §4
[19] = Biodistribution in baboon kidney at 276 +/- 60 MBq, iv measured at 10 mins by PET analysis; type: ADME, organism-based; settings: papio anubis, in vivo; outline: as §4
[20] = Biodistribution in baboon urinary bladder at 276 +/- 60 MBq, iv up to 90 mins by PET analysis; type: ADME, organism-based; settings: papio anubis, in vivo, 1.5 h; outline: as §4
[21] = Biodistribution in baboon parotid gland at 276 +/- 60 MBq, iv up to 90 mins by PET analysis; type: ADME, organism-based; settings: papio anubis, in vivo, 1.5 h; outline: as §4
[22] = Biodistribution in baboon vertebral bodies at 276 +/- 60 MBq, iv up to 90 mins by PET analysis; type: ADME, organism-based; settings: papio anubis, in vivo, 1.5 h; outline: as §4
[23] = Biodistribution in baboon kidney at 276 +/- 60 MBq, iv measured at 90 mins by PET analysis; type: ADME, organism-based; settings: papio anubis, in vivo, 1.5 h; outline: as §4
[24] = Biodistribution in baboon duodenum at 276 +/- 60 MBq, iv by PET analysis; type: ADME, organism-based; settings: papio anubis, in vivo; outline: as §4
[25] = Biodistribution in Sprague-Dawley rat plasma at 32.1 +/- 2.8 MBq, iv measured at 120 mins by radio-HPLC analysis; type: ADME, organism-based; settings: 32.1 MBq
Outline: (§5)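 Male Sprague-Dawley rats (250-300 g) given 32.1 ± 2.8 MBq [18F]DPA-714 by tail vein and decapitated 120 min later. Brain sonicated twice in acetonitrile on ice, extracts pooled and concentrated. Plasma acetonitrile-deproteinated. Parent and radiometabolites separated by radio-HPLC (C18, 0.1% TFA water/acetonitrile gradient 20-80% B). Expressed as %ID/g. Thighbone cortex and marrow also counted. Mean ± sd of 2 experiments, 2 rats each.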

[26] = Biodistribution in Sprague-Dawley rat brain at 32.1 +/- 2.8 MBq, iv measured at 120 mins by radio-HPLC analysis; type: ADME, organism-based; settings: 32.1 MBq; outline: as §5
[27] = Ratio of drug level in brain to plasma in Sprague-Dawley rat at 32.1 +/- 2.8 MBq, iv measured at 120 mins by radio-HPLC analysis; type: ADME, organism-based; settings: brain and plasma, 32.1 MBq, read-out: BPR; outline: as §5
[28] = Biodistribution in Sprague-Dawley rat bone marrow at 32.1 +/- 2.8 MBq, iv measured at 120 mins by radio-HPLC analysis; type: ADME, organism-based; settings: 32.1 MBq; outline: as §5
[29] = Biodistribution in Sprague-Dawley rat thighbone cortex at 32.1 +/- 2.8 MBq, iv measured at 120 mins by radio-HPLC analysis; type: ADME, organism-based, Bone element; settings: 32.1 MBq; outline: as §5
[30] = Drug metabolism in baboon liver microsomes assessed as N,N-diethyl-2-(2-(4-hydroxyphenyl)-5,7-dimethylpyrazolo[1,5-a]pyrimidin-3-yl)acetamide level after 15 to 60 mins by LC-MS/MS analysis; type: ADME; settings: papio anubis
Outline: (§6)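 Liver microsomes (rat, baboon, or pooled human from 10 donors), 1 mg protein/mL, with DPA-714 100 µM in 0.1 M potassium phosphate, pH 7.4. Preincubated 2 min at 37°C, then started with NADPH-generating system. Run 15, 30 and 60 min; rates from 30 min. Stopped with acetonitrile, filtered, analysed by LC-MS-MS. Rates in nmol/mg/min; mean ± sd of 5 duplicate experiments.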

Liver microsome [31] = assay: Drug metabolism in human liver microsomes assessed as N-ethyl-2-(2-(4-(2-fluoroethoxy)phenyl)-5,7-dimethylpyrazolo[1,5-a]pyrimidin-3-yl)acetamide level after 15 to 60 mins by LC-MS/MS analysis; type: ADME; outline: as §6
Liver microsome [32] = assay: Drug metabolism in human liver microsomes assessed as N,N-diethyl-2-(2-(4-(2-fluoroethoxy)phenyl)-7-(hydroxymethyl)-5-methylpyrazolo[1,5-a]pyrimidin-3-yl)acetamide level after 15 to 60 mins by LC-MS/MS analysis; type: ADME; outline: as §6
Liver microsome [33] = assay: Drug metabolism in Sprague-Dawley rat liver microsomes assessed as N,N-diethyl-2-(2-(4-(2-fluoroethoxy)phenyl)-5-(hydroxymethyl)-7-methylpyrazolo[1,5-a]pyrimidin-3-yl)acetamide level after 15 to 60 mins by LC-MS/MS analysis; type: ADME; outline: as §6
Liver microsome [34] = assay: Drug metabolism in Sprague-Dawley rat liver microsomes assessed as N,N-diethyl-2-(2-(4-(2-fluoroethoxy)phenyl)-6-hydroxy-5,7-dimethylpyrazolo[1,5-a]pyrimidin-3-yl)acetamide level after 15 to 60 mins by LC-MS/MS analysis; type: ADME; outline: as §6
Liver microsome [35] = assay: Drug metabolism in Sprague-Dawley rat liver microsomes assessed as N-ethyl-2-(2-(4-(2-fluoroethoxy)phenyl)-5,7-dimethylpyrazolo[1,5-a]pyrimidin-3-yl)acetamide level after 15 to 60 mins by LC-MS/MS analysis; type: ADME; outline: as §6
Liver microsome [36] = assay: Drug metabolism in Sprague-Dawley rat liver microsomes assessed as N,N-diethyl-2-(2-(4-(2-fluoroethoxy)phenyl)-7-(hydroxymethyl)-5-methylpyrazolo[1,5-a]pyrimidin-3-yl)acetamide level after 15 to 60 mins by LC-MS/MS analysis; type: ADME; outline: as §6
Liver microsome [37] = assay: Drug metabolism in Sprague-Dawley rat liver microsomes assessed as N,N-diethyl-2-(2-(4-hydroxyphenyl)-5,7-dimethylpyrazolo[1,5-a]pyrimidin-3-yl)acetamide level after 15 to 60 mins by LC-MS/MS analysis; type: ADME; outline: as §6
Liver microsome [38] = assay: Drug metabolism in Sprague-Dawley rat liver microsomes assessed as N,N-diethyl-2-(2-(4-(2-fluoroethoxy)phenyl)-5,7-bis(hydroxymethyl)pyrazolo[1,5-a]pyrimidin-3-yl)acetamide level after 15 to 60 mins by LC-MS/MS analysis; type: ADME; outline: as §6
Liver microsome [39] = assay: Drug metabolism in Sprague-Dawley rat liver microsomes assessed as N-ethyl-2-(2-(4-(2-fluoroethoxy)phenyl)-5-(hydroxymethyl)-7-methylpyrazolo[1,5-a]pyrimidin-3-yl)acetamide level after 15 to 60 mins by LC-MS/MS analysis; type: ADME; outline: as §6
[40] = Drug metabolism in baboon liver microsomes assessed as N,N-diethyl-2-(2-(4-(2-fluoroethoxy)phenyl)-7-(hydroxymethyl)-5-methylpyrazolo[1,5-a]pyrimidin-3-yl)acetamide level after 15 to 60 mins by LC-MS/MS analysis; type: ADME; settings: papio anubis; outline: as §6

CCNC(=O)Cc1c(-c2ccc(OCCF)cc2)nn2c(C)cc(C)nc12
Retention_time [1]: 16.1 min
Drug metabolism (Liver microsome [2]): metabolite_detected

CCN(CC)C(=O)Cc1c(-c2ccc(OCCF)cc2)nn2c(C)c(O)c(C)nc12
Retention_time [1]: 16.43 min
Drug metabolism (Liver microsome [2]): metabolite_detected

CCNC(=O)Cc1c(-c2ccc(OCC[18F])cc2)nn2c(C)cc(CO)nc12
Retention_time [3]: 7.25 min

CCN(CC)C(=O)Cc1c(-c2ccc(OCCF)cc2)nn2c(C)cc(CO)nc12
Retention_time [1]: 16.87 min
Drug metabolism (Liver microsome [2]): metabolite_detected

CCN(CC)C(=O)Cc1c(-c2ccc(OCC[18F])cc2)nn2c(C)cc(C)nc12 [DPA-714 F-18]
remaining at 3 h [4]: < 2%
Stability [5]: Stable
Stability [6]: 190 min
Stability (Plasma): 180 min
Stability (Brain): 180 min
recovery [7]: 94%
Stability [8]: 95%
half-life [9]: 12 min
half-life [10]: 19 min
Retention_time [11]: 10.083 min
remaining at 0.5 h [12]: 46%
remaining at 2 h [13]: 11%
SUVmax [14]: 5.67
SUVmax [15]: 7.42
SUVmax [16]: 6.28
SUVmax [17]: 7.31
SUVmax [18]: 7.57
SUVmax [19]: 12.7
SUVmax [20]: 6.5
SUVmax [21]: 1.93
SUVmax [22]: 1.99
SUV [23]: 4.6
Drug uptake [24]: Active
tissue uptake at 2 h [25]: 15%
tissue uptake at 2 h [26]: 85%
Kp at 2 h [27]: 11
tissue uptake at 2 h [28]: 65%
tissue uptake at 2 h [29]: 35%

CCNC(=O)Cc1c(-c2ccc(OCC[18F])cc2)nn2c(C)cc(C)nc12
Retention_time [3]: 8.583 min

CCNC(=O)Cc1c(-c2ccc(OCCF)cc2)nn2c(C)cc(CO)nc12
Retention_time [1]: 13.88 min
Drug metabolism (Liver microsome [2]): metabolite_detected

CCN(CC)C(=O)Cc1c(-c2ccc(O)cc2)nn2c(C)cc(C)nc12
Retention_time [1]: 15.05 min
Drug metabolism (Liver microsome [2]): metabolite_detected

CCN(CC)C(=O)Cc1c(-c2ccc(OCCF)cc2)nn2c(CO)cc(C)nc12
Retention_time [1]: 15.85 min
Drug metabolism (Liver microsome [2]): metabolite_detected

CCN(CC)C(=O)Cc1c(-c2ccc(OCCF)cc2)nn2c(C)cc(C)nc12 [DPA-714]
Drug metabolism [30]: 0.64 nmol/mg/min
Drug metabolism (Liver microsome [31]): 0.45 nmol/mg/min
Drug metabolism (Liver microsome [32]): 0.57 nmol/mg/min
Drug metabolism (Liver microsome [33]): 0.89 nmol/mg/min
Drug metabolism (Liver microsome [34]): metabolite_detected
Drug metabolism (Liver microsome [35]): 0.82 nmol/mg/min
Drug metabolism (Liver microsome [36]): metabolite_detected
Drug metabolism (Liver microsome [37]): metabolite_detected
Drug metabolism (Liver microsome [38]): metabolite_detected
Drug metabolism (Liver microsome [39]): metabolite_detected
Drug metabolism [40]: 0.46 nmol/mg/min

CCN(CC)C(=O)Cc1c(-c2ccc(OCCF)cc2)nn2c(CO)cc(CO)nc12
Retention_time [1]: 14.28 min
Drug metabolism (Liver microsome [2]): metabolite_detected
